Measured values as given in ChEMBL document CHEMBL2417367 (Bioorg Med Chem, 2013).

Columns and labels:
[1] = target: Vascular endothelial growth factor receptor 2 (Homo sapiens, UniProt P35968); assay: Inhibition of KDR (unknown origin) using poly(Glu,Tyr) as substrate after 30 mins by HTRF assay
In short: (§1)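 HTRF kinase assay on plates precoated with poly(Glu,Tyr) 4:1 (20 µg/mL). ATP was added as a 10 mM solution in 50 mM HEPES pH 7.0 buffer with DTT, MgCl2, MnCl2 and 0.1% NaN3. Compounds were in 1% DMSO, and purified kinase started the reaction (30 min, 25 °C). Streptavidin-XL665/TK antibody cryptate stopped it, read at 320/615 nm. Inhibition was scaled to enzyme and no-enzyme controls; IC50 from curves.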

[2] = target: Platelet-derived growth factor receptor alpha (Homo sapiens, UniProt P16234); assay: Inhibition of PDGFRalpha (unknown origin) using poly(Glu,Tyr) as substrate after 30 mins by HTRF assay; in short: as §1
Chain of Platelet-derived growth factor receptor alpha (P16234 whole entry): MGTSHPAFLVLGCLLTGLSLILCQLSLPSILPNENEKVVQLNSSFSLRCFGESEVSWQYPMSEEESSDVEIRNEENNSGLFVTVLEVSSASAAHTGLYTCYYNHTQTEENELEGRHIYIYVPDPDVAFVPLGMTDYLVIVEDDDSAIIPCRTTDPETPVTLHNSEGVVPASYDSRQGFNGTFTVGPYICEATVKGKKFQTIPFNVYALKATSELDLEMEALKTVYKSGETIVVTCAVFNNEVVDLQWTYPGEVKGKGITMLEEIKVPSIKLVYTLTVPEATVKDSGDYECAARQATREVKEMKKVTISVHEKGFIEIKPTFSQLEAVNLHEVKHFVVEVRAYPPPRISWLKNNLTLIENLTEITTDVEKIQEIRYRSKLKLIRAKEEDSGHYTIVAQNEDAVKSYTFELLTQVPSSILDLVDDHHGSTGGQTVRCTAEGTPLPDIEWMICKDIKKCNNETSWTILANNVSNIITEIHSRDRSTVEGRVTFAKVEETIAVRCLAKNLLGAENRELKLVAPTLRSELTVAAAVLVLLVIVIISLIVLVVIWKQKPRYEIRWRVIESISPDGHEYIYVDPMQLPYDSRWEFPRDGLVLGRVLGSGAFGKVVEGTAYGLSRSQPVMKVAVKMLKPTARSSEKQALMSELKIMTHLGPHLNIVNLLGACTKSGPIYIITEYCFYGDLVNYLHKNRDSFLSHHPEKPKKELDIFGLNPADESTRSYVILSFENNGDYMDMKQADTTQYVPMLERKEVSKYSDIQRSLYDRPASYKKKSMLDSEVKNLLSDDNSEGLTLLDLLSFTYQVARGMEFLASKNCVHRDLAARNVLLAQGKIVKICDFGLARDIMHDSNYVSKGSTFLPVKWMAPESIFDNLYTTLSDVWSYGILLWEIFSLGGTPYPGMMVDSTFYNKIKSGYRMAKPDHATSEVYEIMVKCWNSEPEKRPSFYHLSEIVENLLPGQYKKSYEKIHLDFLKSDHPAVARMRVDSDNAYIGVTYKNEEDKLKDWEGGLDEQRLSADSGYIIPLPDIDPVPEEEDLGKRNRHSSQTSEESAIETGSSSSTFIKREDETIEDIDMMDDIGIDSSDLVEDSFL

[3] = target: Epidermal growth factor receptor (Homo sapiens, UniProt P00533); assay: Inhibition of EGFR (unknown origin) using poly(Glu,Tyr) as substrate after 30 mins by HTRF assay
Chain of Epidermal growth factor receptor (P00533 whole entry): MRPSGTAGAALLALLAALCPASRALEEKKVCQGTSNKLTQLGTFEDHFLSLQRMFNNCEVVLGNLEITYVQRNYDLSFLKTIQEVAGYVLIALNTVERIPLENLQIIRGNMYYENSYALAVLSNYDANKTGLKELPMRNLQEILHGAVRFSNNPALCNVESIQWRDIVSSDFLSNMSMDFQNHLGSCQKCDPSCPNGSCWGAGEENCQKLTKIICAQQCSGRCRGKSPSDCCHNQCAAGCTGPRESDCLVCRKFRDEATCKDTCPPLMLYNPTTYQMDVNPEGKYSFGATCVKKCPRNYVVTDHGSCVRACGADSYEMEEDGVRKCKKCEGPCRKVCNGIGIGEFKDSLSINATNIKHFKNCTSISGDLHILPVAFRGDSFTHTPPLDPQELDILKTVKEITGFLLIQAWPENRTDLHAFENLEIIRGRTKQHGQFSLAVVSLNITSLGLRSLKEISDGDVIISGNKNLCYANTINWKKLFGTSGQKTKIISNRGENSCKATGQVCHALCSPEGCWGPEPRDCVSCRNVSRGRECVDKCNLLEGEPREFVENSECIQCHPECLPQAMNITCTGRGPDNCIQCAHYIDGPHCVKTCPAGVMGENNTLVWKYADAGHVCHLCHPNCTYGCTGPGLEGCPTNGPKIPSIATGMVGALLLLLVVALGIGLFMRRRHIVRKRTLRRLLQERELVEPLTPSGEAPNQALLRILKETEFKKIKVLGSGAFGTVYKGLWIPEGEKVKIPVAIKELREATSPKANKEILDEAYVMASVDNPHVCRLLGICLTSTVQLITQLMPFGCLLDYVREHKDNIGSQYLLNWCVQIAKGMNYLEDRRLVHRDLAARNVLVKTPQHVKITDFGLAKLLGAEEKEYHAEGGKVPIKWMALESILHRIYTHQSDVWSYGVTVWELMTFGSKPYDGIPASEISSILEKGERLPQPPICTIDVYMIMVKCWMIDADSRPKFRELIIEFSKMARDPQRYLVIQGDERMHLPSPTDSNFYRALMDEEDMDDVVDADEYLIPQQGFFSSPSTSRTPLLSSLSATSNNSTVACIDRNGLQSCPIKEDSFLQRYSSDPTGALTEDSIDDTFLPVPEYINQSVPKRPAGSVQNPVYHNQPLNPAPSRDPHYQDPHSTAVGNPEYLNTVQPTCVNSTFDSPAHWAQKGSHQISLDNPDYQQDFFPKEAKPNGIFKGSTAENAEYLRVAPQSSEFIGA
In short: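 HTRF kinase assay with purified kinase protein on precoated poly(Glu,Tyr) 4:1 substrate (20 µg/mL). Buffer was 50 mM HEPES pH 7.0 with DTT, MgCl2, MnCl2 and 0.1% NaN3, plus ATP added from a 10 mM solution. Compounds were in 1% DMSO. Reaction ran 30 min at 25 °C and was stopped with Streptavidin-XL665 and TK antibody-cryptate. Read at 320/615 nm; % inhibition from max/min controls, IC50 from inhibition curves.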

[4] = cells; conditions: Homo sapiens, U-87 MG, 72 h
[5] = target: T1, Receptor-type tyrosine-protein kinase FLT3 (Homo sapiens, UniProt P36888); assay: Inhibition of FLT-3 (unknown origin) using poly(Glu,Tyr) as substrate after 30 mins by HTRF assay; in short: as §1
T1 sequence (P36888 whole entry): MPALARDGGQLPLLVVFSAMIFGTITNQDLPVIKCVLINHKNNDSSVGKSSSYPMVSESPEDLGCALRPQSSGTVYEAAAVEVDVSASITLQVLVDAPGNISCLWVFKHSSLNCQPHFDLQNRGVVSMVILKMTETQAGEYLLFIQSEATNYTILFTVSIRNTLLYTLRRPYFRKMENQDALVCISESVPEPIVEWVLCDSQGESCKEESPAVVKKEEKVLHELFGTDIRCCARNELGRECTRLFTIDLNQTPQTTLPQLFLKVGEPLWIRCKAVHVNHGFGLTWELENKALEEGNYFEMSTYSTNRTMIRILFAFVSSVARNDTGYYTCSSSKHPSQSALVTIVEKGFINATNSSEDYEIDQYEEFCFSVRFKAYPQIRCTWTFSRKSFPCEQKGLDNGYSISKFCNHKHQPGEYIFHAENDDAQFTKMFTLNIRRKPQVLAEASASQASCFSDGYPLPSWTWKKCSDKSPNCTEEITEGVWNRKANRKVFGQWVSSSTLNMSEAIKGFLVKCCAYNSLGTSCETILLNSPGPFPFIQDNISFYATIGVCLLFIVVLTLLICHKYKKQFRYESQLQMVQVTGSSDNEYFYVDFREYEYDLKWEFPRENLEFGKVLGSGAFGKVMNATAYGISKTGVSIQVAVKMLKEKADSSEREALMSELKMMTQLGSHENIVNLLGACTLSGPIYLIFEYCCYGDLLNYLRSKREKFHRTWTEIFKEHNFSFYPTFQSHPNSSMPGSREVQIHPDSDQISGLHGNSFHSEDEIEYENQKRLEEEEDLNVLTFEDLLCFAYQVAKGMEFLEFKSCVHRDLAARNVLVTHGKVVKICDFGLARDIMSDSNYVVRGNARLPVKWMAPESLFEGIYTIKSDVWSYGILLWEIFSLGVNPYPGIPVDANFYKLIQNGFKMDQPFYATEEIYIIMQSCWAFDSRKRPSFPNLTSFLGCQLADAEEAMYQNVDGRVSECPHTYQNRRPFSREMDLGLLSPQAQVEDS

[6] = test system: A549; assay: Cytotoxicity against human A549 cells after 72 hrs by MTT assay; format: functional, cell-based; conditions: A549, 72 h
[7] = target: Macrophage-stimulating protein receptor (Homo sapiens, UniProt Q04912); assay: Inhibition of RON (unknown origin) using poly(Glu,Tyr) as substrate after 30 mins by HTRF assay; in short: as §1
Chain of Macrophage-stimulating protein receptor (Q04912 25-304 limits assumed): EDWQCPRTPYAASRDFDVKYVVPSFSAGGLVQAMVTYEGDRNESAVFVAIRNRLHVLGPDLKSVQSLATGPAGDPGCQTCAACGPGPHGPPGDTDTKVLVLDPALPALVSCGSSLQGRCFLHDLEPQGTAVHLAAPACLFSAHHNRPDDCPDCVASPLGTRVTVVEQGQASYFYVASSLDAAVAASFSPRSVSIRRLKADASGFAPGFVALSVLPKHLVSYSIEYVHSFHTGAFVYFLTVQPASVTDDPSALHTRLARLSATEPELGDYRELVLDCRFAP
Chain of Macrophage-stimulating protein receptor (Q04912 310-1400 limits assumed): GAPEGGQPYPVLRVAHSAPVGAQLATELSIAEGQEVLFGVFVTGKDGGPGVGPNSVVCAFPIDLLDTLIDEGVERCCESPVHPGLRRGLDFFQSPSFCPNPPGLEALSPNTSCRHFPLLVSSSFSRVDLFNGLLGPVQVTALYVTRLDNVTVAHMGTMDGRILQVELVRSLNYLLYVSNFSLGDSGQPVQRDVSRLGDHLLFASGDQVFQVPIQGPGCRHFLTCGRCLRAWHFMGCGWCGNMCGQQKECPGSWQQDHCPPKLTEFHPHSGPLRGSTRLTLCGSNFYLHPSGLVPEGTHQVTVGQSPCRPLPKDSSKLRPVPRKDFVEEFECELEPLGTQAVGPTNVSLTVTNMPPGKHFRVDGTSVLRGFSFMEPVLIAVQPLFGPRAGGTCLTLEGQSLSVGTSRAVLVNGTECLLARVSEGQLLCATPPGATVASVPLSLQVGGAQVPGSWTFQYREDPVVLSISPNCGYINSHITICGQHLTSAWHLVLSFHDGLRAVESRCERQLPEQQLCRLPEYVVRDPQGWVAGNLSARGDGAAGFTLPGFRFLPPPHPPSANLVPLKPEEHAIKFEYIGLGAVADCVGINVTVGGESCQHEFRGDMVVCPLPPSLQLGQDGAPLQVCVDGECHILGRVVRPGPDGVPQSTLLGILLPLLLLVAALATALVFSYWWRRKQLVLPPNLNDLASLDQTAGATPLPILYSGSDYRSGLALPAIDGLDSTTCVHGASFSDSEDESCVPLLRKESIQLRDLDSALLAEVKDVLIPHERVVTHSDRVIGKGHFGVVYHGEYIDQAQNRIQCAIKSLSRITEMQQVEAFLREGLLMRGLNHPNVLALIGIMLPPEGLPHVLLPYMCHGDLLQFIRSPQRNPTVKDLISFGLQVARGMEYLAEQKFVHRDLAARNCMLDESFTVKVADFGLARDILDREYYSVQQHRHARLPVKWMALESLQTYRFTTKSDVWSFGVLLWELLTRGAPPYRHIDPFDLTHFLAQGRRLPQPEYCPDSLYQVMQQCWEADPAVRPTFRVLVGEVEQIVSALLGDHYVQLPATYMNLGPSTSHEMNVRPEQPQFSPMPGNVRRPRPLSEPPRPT

[8] = test system: HT-29; assay: cells; conditions: Homo sapiens, HT-29, 72 h
[9] = test system: NCI-H460; assay: cells; conditions: Homo sapiens, NCI-H460, 72 h
[10] = test system: MKN-45; assay: cells; conditions: Homo sapiens, MKN-45, 72 h
[11] = target: Mast/stem cell growth factor receptor Kit (Homo sapiens, UniProt P10721); assay: Inhibition of c-KIT (unknown origin) using poly(Glu,Tyr) as substrate after 30 mins by HTRF assay; in short: as §1
[12] = test system: SMMC-7721; assay: cells; conditions: Homo sapiens, SMMC-7721, 72 h
[13] = test system: MDA-MB-231; assay: Cytotoxicity against human MDA-MB-231 cells after 72 hrs by MTT assay; format: functional, cell-based; conditions: MDA-MB-231, 72 h
In short: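 Cells were grown in MEM with 10% FBS. About 4×10^3 cells per well were seeded and incubated 24 h at 37 °C in 5% CO2. Compounds were then added at set final concentrations for 72 h. MTT (final 5 µg/mL) was added for 4 h at 37 °C, and formazan was dissolved in DMSO and read at 492 nm against a 630 nm reference. Each line was tested three times; IC50 is mean ± SD.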

Chain of Vascular endothelial growth factor receptor 2 (P35968 whole entry): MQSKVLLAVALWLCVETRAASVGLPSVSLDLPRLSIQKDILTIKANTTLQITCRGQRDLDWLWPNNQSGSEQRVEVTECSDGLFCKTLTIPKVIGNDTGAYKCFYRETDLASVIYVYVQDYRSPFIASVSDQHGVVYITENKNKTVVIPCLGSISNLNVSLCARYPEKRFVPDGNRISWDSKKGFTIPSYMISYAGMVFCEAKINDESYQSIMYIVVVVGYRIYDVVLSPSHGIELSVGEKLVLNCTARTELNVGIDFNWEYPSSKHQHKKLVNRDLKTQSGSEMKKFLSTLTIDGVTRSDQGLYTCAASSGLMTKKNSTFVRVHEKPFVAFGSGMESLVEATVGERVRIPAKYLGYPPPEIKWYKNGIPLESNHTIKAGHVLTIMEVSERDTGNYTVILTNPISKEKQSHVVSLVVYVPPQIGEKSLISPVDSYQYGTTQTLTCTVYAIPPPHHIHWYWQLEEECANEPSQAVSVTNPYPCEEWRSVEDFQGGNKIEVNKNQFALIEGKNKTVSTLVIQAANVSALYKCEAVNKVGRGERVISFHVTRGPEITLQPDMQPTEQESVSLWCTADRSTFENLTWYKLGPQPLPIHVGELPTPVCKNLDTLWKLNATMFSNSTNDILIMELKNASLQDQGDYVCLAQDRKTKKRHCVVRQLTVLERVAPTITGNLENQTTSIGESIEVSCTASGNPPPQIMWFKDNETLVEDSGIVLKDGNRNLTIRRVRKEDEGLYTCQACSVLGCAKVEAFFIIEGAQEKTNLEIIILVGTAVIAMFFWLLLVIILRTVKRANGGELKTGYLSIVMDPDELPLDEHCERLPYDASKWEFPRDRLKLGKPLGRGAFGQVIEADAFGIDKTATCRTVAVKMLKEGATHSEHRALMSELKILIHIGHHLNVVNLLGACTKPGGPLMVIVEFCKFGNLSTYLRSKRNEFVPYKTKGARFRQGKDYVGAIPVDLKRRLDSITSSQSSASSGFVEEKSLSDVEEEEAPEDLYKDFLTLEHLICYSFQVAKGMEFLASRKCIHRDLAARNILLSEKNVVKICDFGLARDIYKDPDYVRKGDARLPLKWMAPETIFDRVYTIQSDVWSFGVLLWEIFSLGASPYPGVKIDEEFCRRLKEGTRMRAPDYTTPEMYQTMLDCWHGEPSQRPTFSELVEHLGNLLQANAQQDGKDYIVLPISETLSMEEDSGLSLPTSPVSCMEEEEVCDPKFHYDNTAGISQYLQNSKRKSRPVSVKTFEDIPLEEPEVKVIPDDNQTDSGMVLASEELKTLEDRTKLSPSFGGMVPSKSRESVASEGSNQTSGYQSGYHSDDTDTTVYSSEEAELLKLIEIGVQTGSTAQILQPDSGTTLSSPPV

IC50 [1]: 690 nM | IC50 [2]: 390 nM | IC50 [3]: > 100000 nM | IC50 [4]: 9.7 nM | IC50 [5]: 380 nM | IC50 [7]: 18.7 nM | IC50 [8]: 80 nM | IC50 [9]: 57 nM | IC50 [10]: 510 nM | IC50 [11]: 230 nM | IC50 [12]: 290 nM
Structure (SMILES): COc1cc2c(Oc3ccc(NC(=O)N/N=C/c4ccc(F)cc4F)cc3F)ccnc2cc1OCCCN1CCC(C)CC1
IC50 [6]: 80 nM | IC50 [13]: 1100 nM
